Results on 1 compound are retold here after ChEMBL document CHEMBL1649090, “Discovery of (7R)-14-cyclohexyl-7-{[2-(dimethylamino)ethyl](methyl) amino}-7,8-dihydro-6H-indolo[1,2-e][1,5]benzoxazocine-11-carboxylic acid (MK-3281), a potent and orally bioavailable finger-loop inhibitor of the hepatitis C virus NS5B polymerase” (J Med Chem, 2011).

The subject of data set [1] is Hepatitis C virus. As to the kind of experiment: Antiviral activity against HCV1b infected in human Huh-7 cells assessed as inhibition of viral RNA replication after 96 hrs by ELISA assay in presence of 10% fetal calf serum. It is filed as functional, organism-based, Hepacivirus hominis. Particulars: genotype 1b, Huh-7, 96 h.
For data set [2], the system named is Hepatitis C virus. As to the kind of experiment: Inhibition of HCV1b NS5B delta21 polymerase after 1 hr. The class given is single protein, Hepatitis C virus subtype 1b. In outline:
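Enzyme inhibition IC50 measured on genotype 1b HCV NS5B polymerase truncated by 21 C-terminal residues (ΔC21).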

A short description of data set [3]: AUC in Sprague-Dawley rat at 3 mg/kg, po. Particulars: plasma. It is filed as ADME, organism-based. Also noted: dose 3 mg/kg, route oral. In outline: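 Single-dose rat PK with the compound given as its TFA salt to Sprague-Dawley rats (n = 3) in DMSO/PEG400/water 20%/60%/20%. Dosing was 3 mg/kg iv and 3 mg/kg po.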
Data set [4] can be described thus: Intrinsic clearance in dog liver microsomes assessed per mg of protein. The class given is ADME, Canis lupus familiaris, Microsome.
In data set [5] the test system is Hepatitis C virus. Nature of the data set: Antiviral activity against HCV1a. The class given is functional, organism-based, Hepacivirus hominis. Particulars: subtype 1a.
Data set [6] is described as follows: Cmax in dog at 1 mg/kg, iv and 2 mg/kg, po. It is filed as ADME, organism-based, Canis lupus familiaris. The conditions noted are these: in vivo. In outline:
(§1)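 Single-dose PK of the bis-HCl salt, n = 3 per species (dog po n = 2). Intravenous doses: rat 3, dog 1, rhesus 2 mg/kg, in DMSO/PEG400/water 20%/60%/20%. Oral doses: rat 3, dog 2, rhesus 4 mg/kg, in PEG400 for rat and dog and PEG400/water 70%/30% for rhesus.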

Data set [7] is described as follows: Clearance in rhesus monkey at 2 mg/kg, iv and 4 mg/kg, po. It is filed as ADME, organism-based, Macaca mulatta. Particulars: in vivo. In outline: as §1
Data set [8] can be described thus: Cmax in rhesus monkey at 2 mg/kg, iv and 4 mg/kg, po. It is filed as ADME, organism-based, Macaca mulatta. Particulars: in vivo. In outline: as §1
A short description of data set [9]: AUC in rhesus monkey at 4 mg/kg, po. The class given is ADME, organism-based, Macaca mulatta. Also noted: dose 4 mg/kg, route oral. The conditions noted are these: plasma. In outline:
as §1

Data set [10] in a line: Oral bioavailability in rhesus monkey at 4 mg/kg. It is filed as ADME, organism-based, Macaca mulatta. Particulars: in vivo. In outline:
as §1

The target of a further data set is Cytochrome P450 2C9 (Homo sapiens, UniProt P11712). As to the kind of experiment: Inhibition of CYP2C9 up to 50 uM. It is filed as ADME.
Data set [11] deals with T1, Nuclear receptor subfamily 1 group I member 2 (Homo sapiens, UniProt O75469).
T1 sequence (O75469 whole entry): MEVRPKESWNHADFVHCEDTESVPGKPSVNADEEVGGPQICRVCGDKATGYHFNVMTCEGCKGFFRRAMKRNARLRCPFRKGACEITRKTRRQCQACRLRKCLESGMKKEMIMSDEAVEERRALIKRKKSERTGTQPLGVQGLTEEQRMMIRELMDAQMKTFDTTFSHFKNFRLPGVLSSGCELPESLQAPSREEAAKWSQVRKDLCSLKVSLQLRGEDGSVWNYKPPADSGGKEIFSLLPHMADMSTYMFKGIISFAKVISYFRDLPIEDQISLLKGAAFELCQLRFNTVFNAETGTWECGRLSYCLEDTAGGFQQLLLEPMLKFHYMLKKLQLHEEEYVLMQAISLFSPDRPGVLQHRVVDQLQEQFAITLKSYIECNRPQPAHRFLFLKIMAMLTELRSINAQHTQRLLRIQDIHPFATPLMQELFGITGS
Nature of the data set: Inhibition of PXR activation up to 50 uM.

The target of data set [12] is Protein kinase C alpha type (Homo sapiens, UniProt P17252). As to the kind of experiment: Inhibition of PKCalpha.
In data set [13] the target is T2, DNA polymerase alpha catalytic subunit (Homo sapiens) (UniProt P09884).
T2 sequence (whole entry): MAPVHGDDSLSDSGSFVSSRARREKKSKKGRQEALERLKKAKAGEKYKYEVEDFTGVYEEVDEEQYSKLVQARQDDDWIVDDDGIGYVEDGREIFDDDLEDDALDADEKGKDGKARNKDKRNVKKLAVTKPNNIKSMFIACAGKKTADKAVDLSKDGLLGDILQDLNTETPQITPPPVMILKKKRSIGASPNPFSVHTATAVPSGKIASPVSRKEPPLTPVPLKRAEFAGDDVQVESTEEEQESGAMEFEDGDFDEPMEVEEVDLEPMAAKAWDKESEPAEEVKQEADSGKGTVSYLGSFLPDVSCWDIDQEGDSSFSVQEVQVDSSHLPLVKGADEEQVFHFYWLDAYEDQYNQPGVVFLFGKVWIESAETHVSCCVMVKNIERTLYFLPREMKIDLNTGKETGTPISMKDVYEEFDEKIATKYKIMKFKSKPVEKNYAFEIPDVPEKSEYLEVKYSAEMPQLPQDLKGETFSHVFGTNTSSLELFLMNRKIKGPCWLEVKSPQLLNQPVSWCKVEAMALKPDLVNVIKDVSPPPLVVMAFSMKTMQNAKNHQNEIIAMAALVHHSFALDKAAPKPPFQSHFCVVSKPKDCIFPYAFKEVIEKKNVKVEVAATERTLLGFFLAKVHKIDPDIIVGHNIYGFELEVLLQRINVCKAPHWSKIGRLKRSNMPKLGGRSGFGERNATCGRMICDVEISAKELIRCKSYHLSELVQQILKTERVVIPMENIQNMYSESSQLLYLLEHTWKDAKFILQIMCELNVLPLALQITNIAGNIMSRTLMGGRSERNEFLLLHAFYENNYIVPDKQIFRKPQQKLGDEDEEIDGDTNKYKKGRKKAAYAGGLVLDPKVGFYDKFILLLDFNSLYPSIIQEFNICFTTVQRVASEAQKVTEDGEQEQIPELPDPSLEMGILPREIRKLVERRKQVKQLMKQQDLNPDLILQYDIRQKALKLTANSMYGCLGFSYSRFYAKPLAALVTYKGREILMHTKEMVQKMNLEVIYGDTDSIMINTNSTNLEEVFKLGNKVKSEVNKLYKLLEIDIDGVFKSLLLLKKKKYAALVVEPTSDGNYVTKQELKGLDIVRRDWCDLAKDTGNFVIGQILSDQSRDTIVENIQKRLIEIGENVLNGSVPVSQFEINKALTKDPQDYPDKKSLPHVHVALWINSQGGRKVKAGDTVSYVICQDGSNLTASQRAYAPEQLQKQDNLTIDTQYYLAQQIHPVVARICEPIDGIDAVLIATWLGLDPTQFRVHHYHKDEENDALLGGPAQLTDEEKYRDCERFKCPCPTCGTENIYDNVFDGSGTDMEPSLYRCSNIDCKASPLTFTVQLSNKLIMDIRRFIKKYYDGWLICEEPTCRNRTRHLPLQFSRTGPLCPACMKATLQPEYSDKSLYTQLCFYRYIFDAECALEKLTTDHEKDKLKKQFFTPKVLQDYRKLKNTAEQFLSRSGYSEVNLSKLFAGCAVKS
As to the kind of experiment: Inhibition of human DNA polymerase alpha up to 50 uM.

The species entered for a further data set is Homo sapiens. Nature of the data set: Inhibition of human DNA polymerase gamma up to 50 uM.
The test system of a further data set is Mus musculus. Nature of the data set: Toxicity in SCID mouse assessed as change in organ weight at 50 mg/kg, ip bid for 5 days. It is filed as organism-based. Particulars: in vivo, 120 h. Also noted: dose 50 mg/kg, route intraperitoneal. In outline: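 Non-infected SCID mice (n = 3) received 50 mg/kg by intraperitoneal injection twice daily for five consecutive days, as a tolerability run before the infected-mouse study. Body and organ weights were checked for gross changes. Plasma compound levels were measured 12 h after the last dose.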

The nature of data set [14]: Plasma concentration in SCID mouse at 50 mg/kg, ip bid for 5 days measured 12 hrs after last post dose. The class given is ADME, organism-based. Also noted: dose 50 mg/kg, route intraperitoneal. In outline:
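SCID mice (n = 3) were given 50 mg/kg by intraperitoneal injection twice daily for five consecutive days. Plasma compound level was measured 12 h after the last dose.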

Activity calls are given as the source filed them. The rule behind the calls is not given here.

Cytochrome P450 2C9, sequence (P11712 whole entry): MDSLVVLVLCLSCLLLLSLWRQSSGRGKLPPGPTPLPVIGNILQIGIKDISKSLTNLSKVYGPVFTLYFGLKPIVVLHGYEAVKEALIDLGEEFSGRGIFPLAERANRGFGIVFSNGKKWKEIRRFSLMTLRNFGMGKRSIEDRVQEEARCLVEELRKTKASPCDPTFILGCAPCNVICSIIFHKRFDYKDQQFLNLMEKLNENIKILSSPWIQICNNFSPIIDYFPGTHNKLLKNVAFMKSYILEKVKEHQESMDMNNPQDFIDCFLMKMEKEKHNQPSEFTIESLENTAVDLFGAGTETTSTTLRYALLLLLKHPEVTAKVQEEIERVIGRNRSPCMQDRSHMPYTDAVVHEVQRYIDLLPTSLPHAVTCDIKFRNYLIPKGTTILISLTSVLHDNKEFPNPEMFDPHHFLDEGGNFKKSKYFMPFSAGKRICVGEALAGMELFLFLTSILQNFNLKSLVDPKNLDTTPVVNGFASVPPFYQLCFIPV

In the case of `CN(C)CCN(C)[C@H]1COc2ccccc2-c2c(C3CCCCC3)c3ccc(C(=O)O)cc3n2C1` [MK-3281], the EC50 with Hepatitis C virus [1] is 38 nM; in the data set with Hepatitis C virus [5], 28 nM. The values for the IC50 (with Hepatitis C virus [2]; in [12]) were 6 nM and 59000 nM, respectively. Moreover, the AUC in data set [3] stood at 2.4 µM·h; in data set [9], 7.4 µM·h. The microsomal CLint in data set [4] was 3 µL/min/mg. The results for the Cmax in data set [6] and in data set [8] were 1000 nM and 800 nM, respectively. The same compound registered a clearance in data set [7] of 7 mL/min/kg. For the same compound, the bioavailability in data set [10] came out at 35%. The “inhibition (INH)” value (against Cytochrome P450 2C9; in [11]) was “Not Active” each time. The inhibition result (in [13]; in the data set listed under Homo sapiens) was “inactive” in each case. The Activity entry in the data set with Mus musculus is “Non-toxic”. The concentration at 12 h in data set [14] was found to be 3600 nM.
